Bioassay records (PubChem)
A selection: hits, their analogues and other compounds. The true share with any hit is near 1.3%.
Yeast growth inh = reduces growth of yeast BB579 in restrictive medium | S. cerevisiae BB579 growth, OD615, 48 h | inhibition, % at 10 µM | 140,000 compounds, 0.51% hits | AID 804;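 active = inhibition above a set limit, 3 SD over the mean compound inhibition, cut at about 44% in these data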
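System: Saccharomyces cerevisiae DeaD strain BB579, replicative lifespan model yeast | Buffer or medium: Restrictive glucose-based CSMM-D medium | Times: 4 h preincubation and 48 h exposure at 30 °C | Detection: OD615 turbidity measurement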
Yeast life ext = yeast lifespan extension | S. cerevisiae growth with nicotinamide, OD615; deaD strain in restrictive glucose medium | inhibition of the nicotinamide effect, % at 10 µM | 130,000 compounds, 0.68% hits;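 active = inhibition above a set limit, placed 3 SD over the median of all compounds, cut at about 26% in these data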;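 also: 0% = nicotinamide-treated wells and 100% = cells grown without nicotinamide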
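Material: Modified budding yeast, DeaD strain | Medium: Restrictive glucose medium | Probe or stimulus: 1.5 mM nicotinamide | Dosing: Single dose 10 µM compound, 0.25% DMSO | Times: 48 h at 30 °C | Technique: OD615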
sdo1 growth = sdo1-depleted yeast growth rescue; S. cerevisiae sdo1-depleted JHY4D growth rescue, OD600 30 h; stronger effect = higher value; pdr5 snq2 efflux-pump mutant strain; z-score at 10 µM; 140,000 compounds, 0.21% hits;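 active = z-score above 3 at both the 24 hr and the 30 hr optical density reads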;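 also: z-score against mean and SD of all compound wells on the same plate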
Efa HMGR inh = inhibitors of class II HMG-CoA reductase from Enterococcus faecalis; inhibition, % at 10 µM; 190,000 compounds, 0.41% hits; purified E. faecalis HMGR, NADPH absorbance 340 nm kinetic;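 active = inhibition above a set limit, the median over all tested compounds plus 3 SD, cut at about 9.5% in these data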;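 also: enzyme runs in reverse so mevalonate oxidation gives rising NADPH absorbance; 0% = complete reaction with DMSO and 100% = background rate lacking mevalonate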
sdo1 rescue conf = confirmation of growth rescue in SDO1-depleted yeast, bone marrow failure | 440 compounds, 44% hits | shares compounds with sdo1 growth | AID 949 | OD recovery (test concentration not listed) | S. cerevisiae JHY4D (SDO1-depleted) growth rescue, OD600, 30 h; stronger effect = higher value; efflux-deficient strain, SNQ2 and PDR5 mutated;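 active = yeast growth recovered at 30 hours, either rising with dose fitted slope above 0.001 or with average optical density gain above 0.07, some results past the limit were not filed as active; inactive = growth falling with dose or no effect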;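 also: gain in OD600 from 0 h to 30 h averaged across all seven doses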
* marks the source's active call; other numbers are inactive results; . = no result shown.

SMILES | Yeast growth inh | Yeast life ext | sdo1 growth | Efa HMGR inh | others
Cc1ccc(C(=O)NNC(=S)NC(=O)c2ccc(Cl)cc2Cl)cc1 | -18 | 31* | 0.56 | -7
O=C(O[C@@H]1Cc2c(O)cc(O)cc2O[C@@H]1c1cc(O)c(O)c(O)c1)c1cc(O)c(O)c(O)c1 | . | . | . | 14*
C=CCNC(=S)NNC(=O)c1ccc(OCC)cc1 | 2 | -7 | 0.86 | -6
Cc1cccnc1NC(=O)Cn1nc(-c2ccccc2)oc1=S | -16 | -1 | 0.93 | -2
CCOC(=O)c1nc(NCCc2ccccc2)sc1C | . | . | . | 11*
CC1(C)CC(=O)c2sc(NC(=O)c3ccccc3)nc2C1 | . | . | . | -1
CCN(C(=O)Cn1cc(C(F)(F)F)ccc1=O)c1c(N)n(Cc2ccccc2)c(=O)[nH]c1=O | . | . | . | 16*
O=C(CN(c1ccccc1)S(=O)(=O)c1ccccc1)N1CCOCC1 | . | . | . | 0
O=C(CN1CCN(c2ncc(C(F)(F)F)cc2Cl)CC1)NCCNc1ncc(C(F)(F)F)cc1Cl | 93* | -25 | -2.7 | -3
O=[N+]([O-])c1ccc(Sc2nc3ccccc3o2)c([N+](=O)[O-])c1 | 99* | -11 | -2.7 | -1
COc1ccc(C(=O)N2CCN=C2SCc2cccnc2)cc1OC | -2 | -4 | 2 | 0 | sdo1 rescue conf=0.042
O=c1cc(O)c2c(=O)n(-c3ccccc3)c3c(c2o1)CCCCCC3 | -7 | 46* | -0.87 | -7
CCCCc1nc2cc(Cl)ccc2o1 | . | . | . | -8
COc1cccc(C2NC(=O)NC(O)(C(F)(F)F)C2C(=O)c2cccnc2)c1OC (centres undefined) | -9 | -23 | 0.9 | 19*
CCOC(=O)C(NC(=O)OC(C)C)(Nc1nccs1)C(F)(F)F (centres undefined) | -10 | -11 | 13* | -5 | sdo1 rescue conf=0.088*
N=c1sccn1CC(=O)Nc1cccc(S(=O)(=O)N2CCCCCC2)c1 | . | . | . | -2
Cc1ccc(NC(=O)c2cc(S(=O)(=O)N3CCOCC3)c(Br)s2)cc1 | -30 | -5 | -1.7 | 3
O=C(COC(=O)COc1cccc(Br)c1)Nc1c(Cl)cccc1Cl | -24 | 5 | -0.52 | -2
CC(=O)Nc1cccc(C(=O)Nc2cccnc2)c1 | . | . | . | 0
COc1ccc(C2C(C(=O)N3CCOCC3)=C(C)NC3=C2C(=O)CC(C)(C)C3)c(OC)c1 (centres undefined) | -6 | -17 | 8.2* | -2 | sdo1 rescue conf=0.059
CC(=O)/C(=C/N(C)C)C(=O)Nc1ccc(Cl)cc1Cl | . | . | . | 6
C=CCNC(=S)NNC(=O)c1ccc(OCC(C)C)cc1 | -57 | -1 | 6.2* | -4 | sdo1 rescue conf=0.094*
CCOC(=O)c1c(NC(=O)CSc2nncs2)sc(C)c1C | -30 | 3 | 0.62 | -1 | sdo1 rescue conf=0.083
N#CC(C#N)C(c1ccsc1)c1c(-c2ccccc2)[nH][nH]c1=O (centres undefined) | -62 | 40* | -0.25 | 1
CCOC(=O)c1c(NC(=O)C(C)Sc2cccc[n+]2[O-])sc2c1CCN(Cc1ccccc1)C2 (centres undefined) | 91* | 5 | 0.97 | -1
SMILES | Yeast growth inh | Yeast life ext | sdo1 growth | Efa HMGR inh | others
Cc1ccc(N(CC(=O)N2CCOCC2)S(=O)(=O)c2ccccc2)cc1 | -23 | -5 | 0.23 | 12*
O=C(O)C1Cc2ccccc2CN1C(=O)CSc1nnc2ccccn12 (centres undefined) | . | . | . | -2
CNCc1nc2ccccc2[nH]1 | . | . | . | 13*
Oc1ccc2ccccc2c1/C=N/c1nccs1 | -41 | 75* | 0.15 | -6
CCCCn1c(NCc2ccccc2NS(=O)(=O)c2ccc(C)cc2)nc2ccccc21 | -24 | -13 | -0.87 | -9
O=C(CSc1nnc(-c2ccc(S(=O)(=O)N3CCCC3)cc2)o1)NCc1ccco1 | -24 | -4 | 2.6 | -4 | sdo1 rescue conf=0.038
Cc1ccc(Cl)cc1NC(=S)N(CCCN1CCN(C)CC1)Cc1ccco1 | . | . | . | 1
O=[N+]([O-])c1cc(S(=O)(=O)N2CCCC2)ccc1N/N=C/c1cccs1 | -36 | 1 | 1.5 | -5 | sdo1 rescue conf=0.055
O/N=C/c1cc(Cl)ccc1OCc1cccc2ccccc12 | 76* | -9 | -1.1 | 1
O=C(CCc1ccccc1)NNC(=S)NC(=O)c1ccccc1 | 69* | -12 | -1.8 | -3
CCCCC1C(=O)N(c2ccccc2)N(c2ccccc2)C1=O | -24 | 28* | -0.45 | 1
CC1(C)CC(=O)C(C(=O)Cc2ccccc2[N+](=O)[O-])C(=O)C1 | -35 | 58* | 0.51 | -1
Cc1ccc(NC(=O)CN2C(=O)NC(C)(CCc3ccccc3)C2=O)cc1 (centres undefined) | . | . | . | 4
CSCC[C@H](NC(=O)OC(C)(C)C)c1nnc(SCC(N)=O)o1 | -42 | -8 | 9.6* | -1 | sdo1 rescue conf=0.046*
O=C(Nc1cc([N+](=O)[O-])ccc1Cl)C(Sc1ccccc1)c1ccccc1 (centres undefined) | -10 | 9 | 11* | -5 | sdo1 rescue conf=0.059
O=C(/C=C/c1ccccc1)C1C(=O)c2ccccc2C1=O | -49 | 43* | -1.3 | 0
CCOc1cc(NC(=O)c2cnccn2)c(OCC)cc1NC(=O)c1cccc(F)c1 | . | . | . | -1
O=C(CSc1nnnn1-c1ccccc1)Nc1nc(-c2ccccc2)ns1 | -6 | 4 | 2 | -9 | sdo1 rescue conf=0.071*
O=c1oc2ccccc2c(N2CCCC2)c1CN1CCCC1 | 86* | -9 | 0.33 | -7
CCC(=O)OCCn1c(=O)c2cc3c(=O)n(CCOC(=O)CC)c(=O)c3cc2c1=O | -30 | -11 | 2.6 | -2 | sdo1 rescue conf=0.083*
O=C(CSC1=NCCS1)c1ccc(Cl)cc1 | . | . | . | 0
COc1ccc(OC)c(NC(=O)c2ccccc2SC)c1 | -40 | -33 | -0.02 | -3
O=C(NCc1cccs1)c1nc2ncccn2n1 | -30 | -10 | 3* | 0 | sdo1 rescue conf=0.032
O=[N+]([O-])c1cc(S(=O)(=O)N2CCCC2)ccc1N/N=C/c1ccncc1 | -15 | 5 | 0.23 | 2 | sdo1 rescue conf=0.053
COC(=O)c1c(NC(=O)c2ccc(N(C)S(=O)(=O)c3ccc(C)cc3)cc2)sc2c1CCCC2 | -35 | 9 | 1.1 | -1
SMILES | Yeast growth inh | Yeast life ext | sdo1 growth | Efa HMGR inh | others
CCCCOC(=O)n1c(=S)oc2cc(Cl)ccc21 | 98* | -23 | -0.81 | -3
CCOC(=O)Cn1cnc2sc(C(=O)OC)c(C)c2c1=O | . | . | . | -2
O=C(NCCc1ccccc1)c1ccnc(/C=N/O)c1 | -55 | -6 | 8* | -2 | sdo1 rescue conf=0.029
CCN(c1ccc(N=Cc2c(O)n(Cc3ccc(OC)cc3)c(=O)c3ccccc23)cc1)C(C)C | . | . | . | -4
CCOC(=O)C1CCCCN1C(=O)CCc1c(C)nc2cc(-c3ccccc3)nn2c1C (centres undefined) | 48* | 10 | -1.8 | -3
O=C(Cc1cccs1)NC(c1ccccc1)c1ccccc1 | . | . | . | 3
COc1ccc(Cl)cc1C(=O)NNC1CC(=O)N(Cc2ccc(Cl)cc2)C1=O (centres undefined) | -29 | 0 | -0.89 | 1
Cc1ccn2c(CN(C)CCn3nc(C)cc3C)c(C(=O)N3CCCCCC3)nc2c1 | . | . | . | -3
COc1ccc(-c2cn3cccnc3n2)cc1NC(=O)c1cc(OC)c(OC)c(OC)c1 | . | . | . | 9.6*
COC(=O)c1ccc2c(c1)C(=O)/C(=C/c1ccc(O)cc1)O2 | -9 | -6 | 3.5* | 1 | sdo1 rescue conf=0.06
CC(C)(C)c1ccc(OCc2ccc(C(=O)N/N=C3\CC4CC=CC34)cc2)cc1 (centres undefined) | -19 | -3 | -1.1 | 2
CCOC(=O)COc1ccc2nsnc2c1Cl | -26 | -27 | 0.91 | 0
Cc1nc(N2CCOCC2)c2oc3ccccc3c2n1 | -20 | -18 | 0.05 | -3
COC(=O)c1cc(OC)c(OC)cc1NC(=S)Nc1cccc(C(C)=O)c1 | -20 | 40* | 0.57 | -1
COc1cc(C(=O)N/N=C/c2ccccn2)cc(OC)c1OC | . | . | . | -5
